# Data as given in ChEMBL document CHEMBL1667819, “Aminopyridinecarboxamide-based inhaled IKK-2 inhibitors for asthma and COPD: Structure-activity relationship” (Bioorg Med Chem, 2011).
# Key:
# [1] = tested on: PBMC; test: Inhibition of LPS-stimulated TNFalpha release in human PBMC; assay type: functional, cell-based
# Procedure, shortened: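 PBMC were Ficoll-isolated from heparinized blood of healthy donors and plated at 2.5 × 10⁵ cells/well in RPMI 1640 with 5% FBS and penicillin–streptomycin. Cells were preincubated with compound for 1 h, then stimulated with LPS (20 ng/ml) for 16 h. Supernatant TNFα was measured by ELISA, and IC50 is the mean of ≥3 experiments.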
# [2] = Half life in human liver microsomes
# [3] = target: Voltage-gated inwardly rectifying potassium channel KCNH2 (Homo sapiens, UniProt Q12809); test: Displacement of dofetilide from human ERG transfected in HEK293 cells by fluorescence polarization assay
# Voltage-gated inwardly rectifying potassium channel KCNH2, sequence (Q12809 whole entry): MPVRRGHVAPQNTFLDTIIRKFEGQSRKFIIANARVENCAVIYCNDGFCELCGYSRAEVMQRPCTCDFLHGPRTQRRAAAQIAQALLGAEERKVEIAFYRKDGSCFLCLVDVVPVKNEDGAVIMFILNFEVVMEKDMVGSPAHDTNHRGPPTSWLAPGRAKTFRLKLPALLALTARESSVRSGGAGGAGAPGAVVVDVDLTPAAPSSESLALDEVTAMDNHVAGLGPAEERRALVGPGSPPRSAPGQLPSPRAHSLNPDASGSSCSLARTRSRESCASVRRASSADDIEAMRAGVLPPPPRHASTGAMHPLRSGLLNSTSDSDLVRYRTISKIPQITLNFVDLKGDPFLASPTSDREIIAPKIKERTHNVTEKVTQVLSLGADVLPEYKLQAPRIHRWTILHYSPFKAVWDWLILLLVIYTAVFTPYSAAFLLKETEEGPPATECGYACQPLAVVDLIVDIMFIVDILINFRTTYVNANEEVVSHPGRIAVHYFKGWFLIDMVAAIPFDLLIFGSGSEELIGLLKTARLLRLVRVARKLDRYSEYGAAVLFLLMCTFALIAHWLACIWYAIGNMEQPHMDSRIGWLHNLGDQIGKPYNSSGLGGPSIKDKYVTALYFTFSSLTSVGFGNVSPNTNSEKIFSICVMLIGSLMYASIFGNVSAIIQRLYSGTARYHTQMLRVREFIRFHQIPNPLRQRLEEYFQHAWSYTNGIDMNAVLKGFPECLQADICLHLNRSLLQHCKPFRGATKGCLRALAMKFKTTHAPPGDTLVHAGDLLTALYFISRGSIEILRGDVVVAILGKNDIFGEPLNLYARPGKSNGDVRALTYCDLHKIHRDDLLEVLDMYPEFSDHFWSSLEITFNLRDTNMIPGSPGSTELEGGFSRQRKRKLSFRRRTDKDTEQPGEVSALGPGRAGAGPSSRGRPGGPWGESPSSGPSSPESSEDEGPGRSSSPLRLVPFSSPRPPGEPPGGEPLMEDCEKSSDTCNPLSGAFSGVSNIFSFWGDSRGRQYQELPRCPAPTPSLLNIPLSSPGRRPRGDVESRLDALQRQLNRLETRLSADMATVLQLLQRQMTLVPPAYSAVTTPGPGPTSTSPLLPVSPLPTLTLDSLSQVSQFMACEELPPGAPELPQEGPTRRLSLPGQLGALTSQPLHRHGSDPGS
# Procedure, shortened: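 Competition binding used membranes from HEK-293 cells transfected with hERG. Test compound competed with Cy3B-tagged N-desmethyl dofetilide for channel binding, with fluorescence polarization read-out. Values are given as % of effect.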
# [4] = target: T1, Inhibitor of nuclear factor kappa-B kinase subunit beta (Homo sapiens) (UniProt O14920); test: Binding affinity to human recombinant IKK2 assessed as half life
# T1 sequence (whole entry): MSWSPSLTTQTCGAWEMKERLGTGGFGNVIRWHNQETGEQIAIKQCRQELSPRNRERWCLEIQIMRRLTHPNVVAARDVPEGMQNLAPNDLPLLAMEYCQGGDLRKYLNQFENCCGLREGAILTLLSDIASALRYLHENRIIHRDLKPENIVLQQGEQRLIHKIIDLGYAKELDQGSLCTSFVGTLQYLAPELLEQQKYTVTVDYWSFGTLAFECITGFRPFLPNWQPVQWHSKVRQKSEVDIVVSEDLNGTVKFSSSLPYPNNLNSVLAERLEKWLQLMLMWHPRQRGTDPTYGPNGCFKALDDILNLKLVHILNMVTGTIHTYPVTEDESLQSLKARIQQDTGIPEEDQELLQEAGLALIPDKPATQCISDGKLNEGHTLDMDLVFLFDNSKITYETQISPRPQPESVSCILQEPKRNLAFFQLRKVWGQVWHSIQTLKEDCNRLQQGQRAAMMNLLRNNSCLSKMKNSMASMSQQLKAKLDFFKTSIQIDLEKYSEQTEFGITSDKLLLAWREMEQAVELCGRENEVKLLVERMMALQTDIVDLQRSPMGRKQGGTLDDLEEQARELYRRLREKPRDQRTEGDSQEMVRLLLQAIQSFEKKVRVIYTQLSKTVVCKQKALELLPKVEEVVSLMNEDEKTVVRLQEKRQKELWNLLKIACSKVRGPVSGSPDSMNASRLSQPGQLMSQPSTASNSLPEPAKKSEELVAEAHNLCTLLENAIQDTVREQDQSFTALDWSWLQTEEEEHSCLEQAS
# [5] = target: T2, Inhibitor of nuclear factor kappa-B kinase subunit beta (Homo sapiens, UniProt O14920); test: Inhibition of human recombinant IKK2
# T2 sequence (O14920 whole entry): T1 sequence (whole entry)
# [6] = target: T1, Inhibitor of nuclear factor kappa-B kinase subunit beta (Homo sapiens); test: Binding affinity to human IKK2 in PBMC assessed as half life by cell-based assay
# Procedure, shortened: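 Cryopreserved PBMC were thawed and plated, then exposed to compound for 1 h. Compound was removed by four spin-and-aspirate washes, and an unwashed plate served as control. Loss of inhibition after washout gave the cellular half-life.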
SMILES,IC50 [1] [nM],half-life ([2]; liver microsomes) [h],inhibition (INH) [3] [%],T1/2 [4] [h],IC50 [5] [nM],T1/2 [6] [h],half-life ([2]; microsomes) [h]
COCCCn1cc(CN2CCN(c3cc(C(=O)Nc4ccc5c(c4)-c4c(c(C(N)=O)nn4-c4ccc(F)cc4)CC5)c(Cl)cn3)CC2)cn1,16,0.05,76,4,2.8,> 4,–
COCCN1CCN(c2cc(C(=O)Nc3ccc4c(c3)-c3c(c(C(N)=O)nn3-c3ccc(F)cc3)CC4)c(Cl)cn2)CC1,8,–,–,0.6,1.9,–,–
COCCNC(=O)Cn1cc(CN2CCN(c3cc(C(=O)Nc4ccc5c(c4)-c4c(c(C(N)=O)nn4-c4ccc(F)cc4)CC5)c(Cl)cn3)CC2)cn1,10,0.05,58,6,1.3,> 4,–
NC(=O)c1nn(-c2ccc(F)cc2)c2c1CCc1ccc(NC(=O)c3cc(N4CCN(Cc5cnn(CC(=O)N(CCO)CCO)c5)CC4)ncc3Cl)cc1-2,474,–,-1,4,10.2,> 4,–
CSCCNC(=O)Cn1cc(CN2CCN(c3cc(C(=O)Nc4ccc5c(c4)-c4c(c(C(N)=O)nn4-c4ccc(F)cc4)CC5)c(Cl)cn3)CC2)cn1,10,0.05,98,4,2.5,4,–
CN(C)CCCn1cc(CN2CCN(c3cc(C(=O)Nc4ccc5c(c4)-c4c(c(C(N)=O)nn4-c4ccc(F)cc4)CC5)c(Cl)cn3)CC2)cn1,12,0.183,42,4,3.7,> 4,–
CN1CCN(c2cc(C(=O)Nc3ccc4c(c3)-c3c(c(C(N)=O)nn3-c3cccc(F)c3)CC4)c(Cl)cn2)CC1,14,–,–,2,4.8,–,–
Cn1cc(CN2CCN(c3cc(C(=O)Nc4ccc5c(c4)-c4c(c(C(N)=O)nn4-c4cccc(F)c4)CC5)c(Cl)cn3)CC2)cn1,14,–,83,3,–,–,0.233
CN1CCN(c2cc(C(=O)Nc3ccc4c(c3)-c3c(c(C(N)=O)nn3-c3ccc(Cl)c(O)c3)CC4)c(Cl)cn2)CC1,–,–,–,1,2.2,–,–
CN(C)CCCNC(=O)Cn1cc(CN2CCN(c3cc(C(=O)Nc4ccc5c(c4)-c4c(c(C(N)=O)nn4-c4ccc(F)cc4)CC5)c(Cl)cn3)CC2)cn1,26,–,34,6,3.3,–,0.6
CN1CCN(c2cc(C(=O)Nc3ccc4c(c3)-c3c(c(C(N)=O)nn3-c3ccc(F)cc3)CC4)c(Cl)cn2)CC1,39,–,–,3,1.6,–,–
CCOC(=O)CCn1cc(CN2CCN(c3cc(C(=O)Nc4ccc5c(c4)-c4c(c(C(N)=O)nn4-c4ccc(F)cc4)CC5)c(Cl)cn3)CC2)cn1,14,0.05,90,6,4.7,> 4,–
Cn1cc(CN2CCN(c3cc(C(=O)Nc4ccc5c(c4)-c4c(c(C(N)=O)nn4-c4ccc(F)cc4)CC5)c(Cl)cn3)C(C(=O)O)C2)cn1 (centres undefined),529,–,–,4.2,0.5,–,–
Cn1cc(CN2CCN(c3cc(C(=O)Nc4ccc5c(c4)-c4c(c(C(N)=O)nn4-c4ccc(F)cc4)CC5)c(Cl)cn3)CC2)cn1,11,0.283,91,4,3,–,–
NC(=O)c1nn(-c2ccc(F)cc2)c2c1CCc1ccc(NC(=O)c3cc(N4CCN(Cc5cn[nH]c5)CC4)ncc3Cl)cc1-2,16,–,78,3,1.9,–,0.133
Cn1cc(CN2CCN(c3cc(C(=O)Nc4ccc5c(c4)-c4c(c(C(N)=O)nn4-c4ccc(F)cc4)CC5)c(Cl)cn3)CC2C(=O)O)cn1 (centres undefined),432,–,–,0.3,3.9,–,–
CN(C)C(=O)Cn1cc(CN2CCN(c3cc(C(=O)Nc4ccc5c(c4)-c4c(c(C(N)=O)nn4-c4ccc(F)cc4)CC5)c(Cl)cn3)CC2)cn1,13,0.133,50,5,2.3,< 4,–
CN1CCN(c2cc(C(=O)Nc3ccc4c(c3)-c3c(c(C(N)=O)nn3-c3ccc(O)cc3)CC4)c(Cl)cn2)CC1,75,–,–,1,3.5,–,–

SMILES,IC50 [1] [nM],half-life ([2]; liver microsomes) [h],inhibition (INH) [3] [%],T1/2 [4] [h],IC50 [5] [nM],T1/2 [6] [h],half-life ([2]; microsomes) [h]
CNC(=O)Cn1cc(CN2CCN(c3cc(C(=O)Nc4ccc5c(c4)-c4c(c(C(N)=O)nn4-c4ccc(F)cc4)CC5)c(Cl)cn3)CC2)cn1,15,0.217,57,6,1.4,> 4,–
COCCOC(=O)Cn1cc(CN2CCN(c3cc(C(=O)Nc4ccc5c(c4)-c4c(c(C(N)=O)nn4-c4ccc(F)cc4)CC5)c(Cl)cn3)CC2)cn1,9,–,66,4,1.3,> 4,–
Cc1ccc(-n2nc(C(N)=O)c3c2-c2cc(NC(=O)c4cc(N5CCN(C)CC5)ncc4Cl)ccc2CC3)cc1,38,–,–,–,14,–,–
NC(=O)Cn1cc(CN2CCN(c3cc(C(=O)Nc4ccc5c(c4)-c4c(c(C(N)=O)nn4-c4ccc(F)cc4)CC5)c(Cl)cn3)CC2)cn1,7,0.967,38,5,0.9,< 4,–
CN1CCN(c2cc(C(=O)Nc3ccc4c(c3)-c3c(c(C(N)=O)nn3-c3ccc(F)c(F)c3)CC4)c(Cl)cn2)CC1,65,–,–,–,10,–,–
NC(=O)c1nn(-c2ccc(F)cc2)c2c1CCc1ccc(NC(=O)c3cc(N4CCN(Cc5cnn(CC(=O)O)c5)CC4)ncc3Cl)cc1-2,221,2,29,–,0.5,–,–
CC(C)NC(=O)Cn1cc(CN2CCN(c3cc(C(=O)Nc4ccc5c(c4)-c4c(c(C(N)=O)nn4-c4ccc(F)cc4)CC5)c(Cl)cn3)CC2)cn1,36,–,94,5,2,–,–
COc1ccc(-n2nc(C(N)=O)c3c2-c2cc(NC(=O)c4cc(N5CCN(C)CC5)ncc4Cl)ccc2CC3)cc1,33,–,–,–,6.1,–,–
C[C@H]1CN(c2cc(C(=O)Nc3ccc4c(c3)-c3c(c(C(N)=O)nn3-c3ccc(F)cc3)CC4)c(Cl)cn2)CCN1Cc1cnn(C)c1,9,–,–,6,3.5,–,–
NC(=O)c1nn(-c2ccc(F)cc2)c2c1CCc1ccc(NC(=O)c3cc(N4CCC(O)CC4)ncc3Cl)cc1-2,15,–,–,0.1,0.6,–,–
CCn1cc(CN2CCN(c3cc(C(=O)Nc4ccc5c(c4)-c4c(c(C(N)=O)nn4-c4ccc(F)cc4)CC5)c(Cl)cn3)CC2)cn1,102,–,–,> 8,4.2,–,–
CN1CCN(c2cc(C(=O)Nc3ccc4c(c3)-c3c(c(C(N)=O)nn3-c3ccc(O)c(Cl)c3)CC4)c(Cl)cn2)CC1,46,–,–,1,2.8,–,–
COC(=O)Cn1cc(CN2CCN(c3cc(C(=O)Nc4ccc5c(c4)-c4c(c(C(N)=O)nn4-c4ccc(F)cc4)CC5)c(Cl)cn3)CC2)cn1,54,–,24,6,1.1,–,–
CN1CCN(c2cc(C(=O)Nc3ccc4c(c3)-c3c(c(C(N)=O)nn3-c3cccc(O)c3)CC4)c(Cl)cn2)CC1,89,–,–,1,1.2,–,–
COCCNc1cc(C(=O)Nc2ccc3c(c2)-c2c(c(C(N)=O)nn2-c2ccc(F)cc2)CC3)c(Cl)cn1,134,–,–,0.1,0.6,–,–
Cc1nn(C)cc1CN1CCN(c2cc(C(=O)Nc3ccc4c(c3)-c3c(c(C(N)=O)nn3-c3ccc(F)cc3)CC4)c(Cl)cn2)CC1,118,–,–,8,4.3,–,–
Cc1c(CN2CCN(c3cc(C(=O)Nc4ccc5c(c4)-c4c(c(C(N)=O)nn4-c4ccc(F)cc4)CC5)c(Cl)cn3)CC2)cnn1C,67,–,–,8,2.8,–,–
